High-throughput results from PubChem.
Apaf1 activ: activators of human Apaf-1 apoptosome, primary screen, biochemical, DEVD-Rh110 fluorescence, uHTS; activity change, negative = activation, % at 20 µM; hit rate 0.31% among 330,000; Apoptotic protease-activating factor 1 (Homo sapiens), O14727; Apaf-1 apoptosome caspase-3 activation; active compounds read low;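 active = activity change at or below -40% at 20 µM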
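System: Reconstituted apoptosome of Apaf-1, cytochrome c, caspase-9, procaspase-3 | Reagent: dATP, cytochrome c, and (Z-DEVD)2-Rh110 caspase-3 substrate | Times: 30 min compound preincubation and 50 min reaction, both room temperature | Detection: Caspase-3-released Rh110 fluorescence, 540 nm emission, 480 nm excitation | Measure: Caspase-3 activity via Apaf-1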
Rh110 act interf: Rh110 fluorescence interference by putative Apaf-1 activators, confirmation, artefact control for Apaf-1 activator project, biochemical, 20 µM; shares compounds with Apaf1 activ; quenched caspase reaction, Ex480/Em540; fluorescence interference (activity change), % at 20 µM, hits read low; 980 tested, under 10 active;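 active = mean activity change at or below -40% when tested at 20 µM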
Apaf-1 act conf: Apaf-1 activators, single-dose retest, confirmation, biochemical, fluorescence, DEVD-Rh110, 20 µM. AID 504617, 2011. hit rate 5% among 980. shares compounds with Apaf1 activ. reconstituted apoptosome caspase-3 activity; active compounds read low. activity change, negative = activation, % at 20 µM;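 active = mean activity change at or below -40%, meaning activation of 40% or more, at 20 µM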
The depositor's hits bear a star; nt = no result shown. Only a selection was taken, and hits are over-represented in it overall.

SMILES | Apaf1 activ | Rh110 act interf | Apaf-1 act conf
Cc1noc(NS(=O)(=O)c2ccc(NC(=O)NC(C)(C(F)(F)F)C(F)(F)F)cc2)c1C | -232.2* | 4.2 | 13.7
CCC(COC(=O)c1ccccc1)Oc1cc(NCc2ccccc2)c2ncn(C(C)C)c2c1 (configuration not stated) | 69.0 | nt | nt
CCN(c1ccccc1)S(=O)(=O)c1cccc(C(=O)NCCN2CCOCC2)c1 | 43.8 | nt | nt
CC1=NN(c2ccc(Br)cc2)C(=O)/C1=C/c1ccc(-c2ccccc2C(=O)O)o1 | 77.6 | nt | nt
COc1ccc(NC(=O)CN(C)C(=O)C2CSC3(C)CCC(=O)N23)cc1 (configuration not stated) | 42.7 | nt | nt
CCOC(=O)Nc1sc2c(c1C#N)CCCC2 | -61.6* | -4.4 | 10.2
CC(=O)Nc1ccc(S(=O)(=O)Nc2nc3ccccc3nc2Nc2ccc(C(=O)O)c(O)c2)cc1 | 58.3 | nt | nt
O=C1c2cc(F)ccc2-n2c1nc1ccccc1c2=O | 62.6 | nt | nt
Cc1ccc(S(=O)(=O)Nc2ccccc2F)cc1C(=O)NCc1ccco1 | -53.7* | 11.4 | 10.5
CC(=O)c1ccc(NC(=S)Nc2cccc3ccccc23)cc1 | 44.6 | nt | nt
O=C(O)CC(NC(=O)c1sc2ccccc2c1Cl)c1ccc(OC2CCCC2)cc1 (configuration not stated) | 44.4 | nt | nt
COc1ccc(-c2cn(Cc3ccc4ccccc4c3)nn2)cc1 | -123.1* | 3.7 | 8.1
COc1ccc(/C=N/n2c(C)nc3sc(C)c(C)c3c2=O)cc1OC | -145.3* | 15.0 | 12.5
Nc1c(Br)cc(Br)cc1CNC1CCC(O)CC1 (configuration not stated) | 10.8 | nt | nt
Cc1cc(C)c2sc(N(CCN(C)C)C(=O)CCS(=O)(=O)c3ccccc3)nc2c1 | 52.5 | nt | nt
O=C(NNc1ccccc1C(F)(F)F)c1cccs1 | -107.0* | 4.1 | 7.8
C=CCn1c(NC(=O)c2ccccc2Cl)c(C#N)c2nc3ccccc3nc21 | 96.1 | nt | nt
COc1ccc(S(=O)(=O)/N=C2\C=C(Nc3ccc(O)cc3)C(=O)c3ccccc32)cc1 | 96.4 | nt | nt
C#CCOCCOCCOCCNc1nc(N2CCN(C(=O)Cn3cc(CCCCN)nn3)CC2)nc(N2CCN(C(=O)[C@H](CCCCN)n3cc(CCCC)nn3)CC2)n1 | 41.4 | nt | nt
CCCCn1c(NC(=O)c2ccc(F)cc2)c(C#N)c2nc3ccccc3nc21 | 94.8 | nt | nt
CC1(C(=O)O)Oc2cccnc2NC1=O (configuration not stated) | -221.4* | -3.1 | 7.2
CCN1CCN(C2=C(NS(=O)(=O)c3ccc(C)cc3)C(=O)c3ccccc3C2=O)CC1 | 77.4 | nt | nt
COC(=O)c1ccccc1NC(=O)CN1C(=O)CSC1=O | -48.4* | -5.6 | 8.4
O=C1CN(C(=O)c2cnccn2)c2ccccc2N1 | -46.9* | 15.7 | 11.4
CCOCCCNC1=C(Cl)C(=O)c2ccccc2C1=O | 47.9 | nt | nt
SMILES | Apaf1 activ | Rh110 act interf | Apaf-1 act conf
O=c1[nH]c(Nc2ccc(F)cc2)cc2ccccc12 | 95.1 | nt | nt
COC(=O)C1=C(C)N(Cc2ccccc2)C(=NCCc2c[nH]c3ccccc23)N[C@H]1c1cccc(F)c1 | 60.5 | nt | nt
CC(C)c1ccccc1OCC(=O)N(C)CC(=O)Nc1ccc(F)cc1 | -504.5* | -1.9 | 8.8
COc1ccc(C2=NO[C@@H]3[C@@H]4C[C@@H]([C@H]5C(=O)N(C)C(=O)[C@@H]45)[C@H]23)c(OC)c1 | -62.9* | 7.7 | 13.6
O=P(CCCCCCCCCP(=O)(c1ccccc1)c1ccccc1)(c1ccccc1)c1ccccc1 | 52.8 | nt | nt
Cc1c(NC(=O)CSc2ccc3c(c2)OCCO3)c(=O)n(-c2ccccc2)n1C | -45.6* | 11.2 | 9.4
CC1(c2ccc(OC(F)F)cc2)NC(=O)N(CC(=O)Nc2ccc(N3CCCCC3)cc2)C1=O (configuration not stated) | 53.2 | nt | nt
CC(C)[C@H](NC(=O)N1CCC(Cc2ccccc2)CC1)C(=O)O | 41.6 | nt | nt
O=C(/C=C/Nc1ccc(F)c(F)c1)c1ccc(Br)cc1 | -103.2* | 3.6 | 14.7
Cc1ccc(NC(=O)N(CCC#N)Cc2ccccc2)cc1 | -471.1* | -13.4 | 2.3
CCN(CC)CCNC(=O)c1ccc(NC(=O)C2CC(=O)N(CCc3ccc(OC)c(OC)c3)C2)cc1 (configuration not stated) | 47.2 | nt | nt
CC(C)C[C@@H]1CN=C(N)N1C[C@@H]1CCCN1C[C@H](C)N1C[C@@H](Cc2ccccc2)N(CCc2ccc(Cl)c(Cl)c2)C1=N | 63.0 | nt | nt
CCCCCN(C(=O)NC(=O)Nc1nncs1)S(C)(=O)=O | -46.3* | -2.0 | 7.2
CC1=C(C#N)C(=O)N(C2CCS(=O)(=O)C2)C(=O)/C1=C\c1ccco1 (configuration not stated) | 54.2 | nt | nt
